# Measured values: PubChem BioAssay
# Calls of active or inactive are those of the source.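 How the source made its calls, unless noted: active means fluorescence slope after compound addition differing from the mean of all tested samples at 99.7% confidence, mostly higher but some lower; inactive means the rest.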
# Tests used:
# [1] = inhibitors of TNFa-induced NFkB p65 translocation, primary screen, imaging, HUVEC, MLSMR starter and 10KST1 sets (AID 438;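 active means inhibition above 20% together with a positive visual image hit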;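 further: compound added about 3h40 before a 20 min TNFalpha stimulation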;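 on inhibition: signal is the nuclear over cytoplasmic p65 intensity ratio per well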); settings: HUVEC TNFa-induced p65 nuclear translocation; cell count: measured here: nuclei count (cytotoxicity indicator), at 2.08 µM; inhibition: at 2 µM, stronger effect = higher value, 0% TNFa-plus-vehicle, 100% no-TNFa wells
# [2] = reduction of polyQ htt aggregates in cells – imaging, exon1htt(103Q)mCFP cells, high-content imaging, primary screen (AID 483;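 active means visual image review flags a hit and inhibition of aggregation exceeds 20%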;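 further: compound exposure lasted 3 days before fixation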;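 on nuclei count: percent of the per-plate median nuclei count of sample wells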); settings: exon1htt(103Q)mCFP cell line, aggregate imaging, at 2 µM; inhibition of aggregation: stronger effect = higher value; nuclei count: measured here: cell count, toxicity
# [3] = endothelial E-selectin expression blockers – imaging, HUVEC, immunofluorescence, MLSMR starter and 10KST1 sets, primary screen (AID 487;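 active means visually confirmed hit in the image check and inhibition above 20%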;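 on inhibition: signal is fraction of cell area covered by stained E-selectin grains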;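 on nuclei count: 100% = median nuclei count of all wells on the same plate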); settings: HUVEC TNFalpha-induced E-selectin immunofluorescence imaging, at 2 µM; inhibition: stronger effect = higher value; nuclei count: measured here: cell number, toxicity
# [4] = target: Voltage-gated potassium channel subunit beta-2 (Rattus norvegicus) (UniProt P62483); experiment: inhibitors of rat Kvbeta2 reductase activity – biochemical, NADPH fluorescence, primary screen (AID 622;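 active means fluorescence slope higher than the sample average by over 3 SD, cut at about -0.22 in these data, passing the limit was not always enough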;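 further: slope of raw intensity against log time taken from 70 to 1610 s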); settings: recombinant KvBeta, 4-cyanobenzaldehyde reduction, at 10 µM, stronger effect = higher value
# Voltage-gated potassium channel subunit beta-2 (Rattus norvegicus), sequence (P62483 whole entry, looked up): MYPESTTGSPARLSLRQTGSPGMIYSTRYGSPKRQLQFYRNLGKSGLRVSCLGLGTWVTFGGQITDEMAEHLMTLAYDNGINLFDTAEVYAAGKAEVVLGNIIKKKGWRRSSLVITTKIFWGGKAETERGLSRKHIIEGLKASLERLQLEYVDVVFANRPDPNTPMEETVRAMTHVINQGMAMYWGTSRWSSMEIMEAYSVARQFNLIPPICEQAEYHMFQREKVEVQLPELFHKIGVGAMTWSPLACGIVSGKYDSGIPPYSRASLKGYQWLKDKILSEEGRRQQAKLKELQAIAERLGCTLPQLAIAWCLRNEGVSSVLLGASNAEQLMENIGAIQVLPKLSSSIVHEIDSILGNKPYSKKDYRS
# [5] = target: Voltage-gated potassium channel subunit beta-2 (Rattus norvegicus) (UniProt P62483); experiment: enhancers of rat Kvbeta2 NADPH turnover – biochemical, NADPH fluorescence, primary screen (AID 623;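 active means NADPH fluorescence slope more negative than the mean of all samples by about 3 SD, 99.7% confidence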;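 further: fluorescence intensity change per second fitted from 20 to 320 s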); settings: Recombinant KvBeta, NADPH fluorescence decrease slope, 10 min; at 10 µM; stronger effect = lower value
# [6] = target: Muscarinic acetylcholine receptor M4 (Homo sapiens) (UniProt P08173); experiment: M4-linked GIRK flux change, two-sided – cell-based, HEK293 M4/GIRK, thallium flux, BTC-AM, M4 allosteric agonist project, primary screen (AID 625); settings: at 10 µM, actives lie on both sides;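 further: thallium influx through GIRK channels coupled to M4 in HEK293 cells with BTC-AM dye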
# Muscarinic acetylcholine receptor M4 (Homo sapiens), sequence (P08173 whole entry, looked up): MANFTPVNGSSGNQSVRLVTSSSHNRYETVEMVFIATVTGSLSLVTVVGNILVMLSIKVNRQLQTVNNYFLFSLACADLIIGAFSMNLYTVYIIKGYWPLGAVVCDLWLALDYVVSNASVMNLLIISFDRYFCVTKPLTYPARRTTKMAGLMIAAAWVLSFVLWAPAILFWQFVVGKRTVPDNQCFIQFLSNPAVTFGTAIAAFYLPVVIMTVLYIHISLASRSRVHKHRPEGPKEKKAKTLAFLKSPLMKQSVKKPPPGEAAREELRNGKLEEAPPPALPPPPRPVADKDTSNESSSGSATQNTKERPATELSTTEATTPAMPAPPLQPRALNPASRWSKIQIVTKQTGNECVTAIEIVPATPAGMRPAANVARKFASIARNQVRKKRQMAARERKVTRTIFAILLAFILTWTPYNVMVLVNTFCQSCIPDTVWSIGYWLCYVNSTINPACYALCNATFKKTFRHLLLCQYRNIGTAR
# Procedure, shortened: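 System: HEK293 cells with M4 receptor and GIRK channels | Incubation: Cells overnight at 37 °C, BTC-AM loading 1 h, reads 2 min total | Technique: Kinetic BTC-AM fluorescence sampled at 1 Hz, 10 s pre-addition baseline | Measure: Post-addition slope, 15–24 s, of baseline-normalized fluorescence | Control set: Carbachol positive, DMSO negative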
# [7] = blockers of RIG-like receptor reporter activation – cell-based, Sendai virus stimulus, luciferase, 10K MLSCN set, TLR/RLR signaling modifier project, primary screen (AID 602276;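 active means inhibition at or above 50% at 10 µM; inactive means inhibition below 50%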;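 further: firefly luciferase from ISG56 promoter only with Renilla not read in this screen; 0% = Sendai virus plus DMSO and 100% = medium plus DMSO without virus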); settings: HEK293 RL24 IRF3 luciferase reporter, at 10 µM, stronger effect = higher value
# [8] = TLR3 IRF3 reporter activation blockers – cell-based, poly I:C stimulus, luciferase, 10K MLSCN set, primary screen (AID 602277;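 active means inhibition of the reporter signal at or above 50%; inactive means inhibition below 50%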); settings: HEK293-TLR3 RL24 IRF3 luciferase reporter, at 10 µM, stronger effect = higher value
Compound,cell count [1],inhibition [1],inhibition of aggregation [2],nuclei count [2] [%],inhibition [3],nuclei count [3] [%],fluorescence slope [4],NADPH fluorescence slope [5],fluorescence slope [6],inhibition [7],inhibition [8]
Cc1nc2nc(Cc3ccccc3)[nH]n2c(=O)c1Cc1ccccc1,351,-3.3% (inactive),-11.2% (inactive),97,-62.2% (inactive),96.1,-0.576 (inactive),-4.3e-05 (inactive),0.0029 (inactive),9.12% (inactive),15.7% (inactive)
COC(=O)c1ccc(CSc2nc3c(cnn3-c3ccc(C)c(C)c3)c(=O)[nH]2)o1,433,9.3% (inactive),2.1% (inactive),98.4,-55.6% (inactive),108,-0.388 (inactive),0.000113 (inactive),0.0057 (inactive),8.02% (inactive),13.9% (inactive)
Cc1cc(=O)oc2cc(Oc3ncccn3)ccc12,476,2.4% (inactive),9% (inactive),93.1,-29.9% (inactive),111,-0.427 (inactive),-1.6e-05 (inactive),0.00578 (inactive),-6.46% (inactive),-5.6% (inactive)
O=C(CN1C(=O)CCSc2ccccc21)Nc1ccc(F)cc1,312,0.7% (inactive),-6% (inactive),100,-8.3% (inactive),110,-0.473 (inactive),4.1e-05 (inactive),0.00664 (inactive),-6.29% (inactive),2.08% (inactive)
Cc1nc2ccc(NC(=O)N3CCC(c4ccccc4)C3)cc2nc1C (centres undefined),551,4.3% (inactive),9.2% (inactive),106,20.7% (inactive),68.5,-0.0383 (inactive),9.4e-06 (inactive),0.00546 (inactive),-0.553% (inactive),-40.6% (inactive)
CCOC(=O)CSc1nnc(CNC(=O)c2ccc(S(=O)(=O)N3CCCC3)cc2)n1C,617,1.2% (inactive),1.3% (inactive),96.9,-54.4% (inactive),122,-0.58 (inactive),-8.2e-06 (inactive),0.00697 (inactive),12.8% (inactive),18.7% (inactive)
COc1cc(NC(=O)C2CC(c3cccc(OC)c3OC)=NO2)cc(OC)c1OC (centres undefined),711,-12.2% (inactive),-18.4% (inactive),76.9,-176% (inactive),104,-0.573 (inactive),2.2e-05 (inactive),0.0048 (inactive),17.4% (inactive),-1.09% (inactive)
Cc1ccc(NC(=O)COc2nc(C)cs2)cc1,400,4.5% (inactive),-3.7% (inactive),100,-48.8% (inactive),108,-0.555 (inactive),-5e-05 (inactive),0.00704 (inactive),6.37% (inactive),9.54% (inactive)
c1ccc(Cn2nnc3c(N4CCC5(CC4)OCCO5)ncnc32)cc1,382,-1.3% (inactive),0.3% (inactive),103,-346% (inactive),144,-0.522 (inactive),-5.2e-05 (inactive),0.00535 (inactive),3.41% (inactive),6.57% (inactive)
CCOC(=O)c1ccc(NS(=O)(=O)c2ccc(SC)cc2)cc1,643,-9% (inactive),4.8% (inactive),89,-21.6% (inactive),88.3,-0.48 (inactive),-4.9e-05 (inactive),0.00382 (inactive),13.8% (inactive),16.1% (inactive)
Oc1ccccc1C1=Nc2nc3ccccc3n2C(c2ccccc2)C1 (centres undefined),579,6.8% (inactive),3.6% (inactive),107,-49.5% (inactive),102,-0.539 (inactive),-7.3e-05 (inactive),0.00255 (inactive),-38.4% (inactive),-68.7% (inactive)
CC(C)N(C(=O)COC(=O)c1ccc(O)cc1)C(C)C,467,1% (inactive),12.6% (inactive),112,-8.7% (inactive),121,-0.553 (inactive),-3.1e-05 (inactive),0.00574 (inactive),17.3% (inactive),14.3% (inactive)
CCC1(C)Cc2c(C#N)c(N)n(-c3ccccc3)c(=O)c2CO1 (centres undefined),531,-8.6% (inactive),13.9% (inactive),100,-59.9% (inactive),93.4,-0.622 (inactive),6.4e-05 (inactive),0.00509 (inactive),-3.47% (inactive),5.33% (inactive)
CC1(C)OC(=O)C(=CNc2ccccc2)C(=O)O1,548,9.4% (inactive),-4.1% (inactive),108,54.3% (inactive),102,-0.617 (inactive),-1.8e-06 (inactive),0.00548 (inactive),-10% (inactive),99% (active)
